The source made the active and inactive calls. No cut-off for these calls is given here.
Key:
Escherichia coli = assay: Antimicrobial activity against Escherichia coli ATCC 25922 by the broth microdilution method; assay type: functional
Staphylococcus aureus = assay: Antimicrobial activity against Staphylococcus aureus ATCC 29213 by the broth microdilution method; assay type: functional
Bacillus thuringiensis = assay: Antimicrobial activity against Bacillus thuringiensis SCSIO BT01 by the broth microdilution method; assay type: functional
Bacillus subtilis = assay: Antimicrobial activity against Bacillus subtilis SCSIO BS01 by the broth microdilution method; assay type: functional
Candida albicans = assay: Antimicrobial activity against Candida albicans ATCC10231 by the broth microdilution method; assay type: functional
MCF7 = assay: Cytotoxicity against human MCF7 cells by SRB assay; assay type: functional, cell-based
How it was run: (§1)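 Sulforhodamine B (SRB) cytotoxicity assay, following an earlier published protocol, run in vitro against a four-line human tumor panel: HepG2 (hepatocellular liver carcinoma), MCF7 (breast adenocarcinoma), NCI-H460 (non-small-cell lung cancer) and SF268 (glioma). IC50 values reported in μM.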

NCI-H460 = assay: Cytotoxicity against human NCI-H460 cells by SRB assay; assay type: functional, cell-based; how it was run: as §1
HepG2 = assay: Cytotoxicity against human HepG2 cells by SRB assay; assay type: functional, cell-based; how it was run: as §1

SMILES	MIC (Escherichia coli) [µg/mL]	MIC (Staphylococcus aureus) [µg/mL]	MIC (Bacillus thuringiensis) [µg/mL]	MIC (Bacillus subtilis) [µg/mL]	MIC (Candida albicans) [µg/mL]	IC50 (MCF7) [µM]	inhibition (NCI-H460)	inhibition (HepG2)
CN1C[C@](C)(c2cn(C)cc2-c2c[nH]c3ccc(Cl)cc23)c2cc(Cl)ccc21	> 128	> 128	> 128	> 128	> 128	> 10	inactive	inactive
Cc1c2c(cn1C)[C@]1(C)c3cc(Cl)ccc3N(C)[C@@H]1c1[nH]c3ccc(Cl)cc3c1-2	> 128	> 128	> 128	> 128	> 128	10	inactive	inactive
Cc1[nH]cc2c1-c1c([nH]c3ccc(Cl)cc13)[C@H]1N(C)c3ccc(Cl)cc3[C@@]21C	> 128	> 128	> 128	> 128	> 128	> 10	inactive	inactive
COC(=O)c1c(-c2c[nH]c3ccc(Cl)cc23)c(-c2c[nH]c3ccc(Cl)cc23)cn1C	> 128	> 128	> 128	> 128	> 128	> 10	inactive	inactive
CN1c2ccc(Cl)cc2[C@@]2(C)c3cn(C)cc3-c3c([nH]c4ccc(Cl)cc34)[C@@H]12	> 128	> 128	> 128	> 128	> 128	> 10	inactive	inactive
COC(=O)c1c(-c2c[nH]c3ccc(Cl)cc23)c(-c2c[nH]c3ccc(Cl)cc23)c(C(=O)OC)n1C	> 128	> 128	> 128	> 128	> 128	> 10	inactive	inactive
CN1c2ccc(Cl)cc2[C@@]2(C)c3c[nH]cc3-c3c([nH]c4ccc(Cl)cc34)[C@@H]12	> 128	> 128	> 128	> 128	> 128	> 10	inactive	inactive

Source: ChEMBL document CHEMBL3351933, “Indimicins A-E, Bisindole Alkaloids from the Deep-Sea-Derived Streptomyces sp. SCSIO 03032” (J Nat Prod, 2014)
